We go through 4 compounds from ChEMBL document CHEMBL3120126, “Discovery of hepatitis C virus NS3-4A protease inhibitors with improved barrier to resistance and favorable liver distribution” (J Med Chem, 2014).

The term Cmax denotes the peak of the concentration-time curve. For orientation: bioavailability means dose-corrected exposure relative to a reference, in per cent. Low values mean poor availability, high ones good availability. Broadly, the Kp is the ratio of the level in a tissue or fluid to that in plasma or blood. As usually defined, the AUC is the area under the concentration-time curve, a measure of exposure. A higher AUC goes with high exposure.

Series [1] can be described thus: Cmax in rat at 10 mg/kg, po. The class given is ADME, organism-based. Details: dose 10 mg/kg, route oral. The settings on record: in vivo.
Series [2] can be described thus: Oral bioavailability in rat at 10 mg/kg. In kind it is ADME, organism-based. To be noted: in vivo. Put shortly:
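Bioavailability was derived from rat oral dosing in 1% N-methyl-2-pyrrolidone, 0.5% Methocel and 0.3% Tween-80, compared with intravenous dosing in a 70% PEG-400-based vehicle.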

Series [3] can be described thus: Drug uptake in rat liver after 8 hrs. The class given is ADME, tissue-based. To be noted: read-out: Drug uptake.
A short description of series [4]: Volume of distribution at steady state in rat at 4 mg/kg, iv. Details: dose 4 mg/kg, route intravenous. The class given is ADME, organism-based. The settings on record: in vivo, read-out: Vdss. Put shortly:
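Rats received intravenous dosing in a vehicle of 70% PEG-400.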

Series [5] has as its system Liver. In words: Liver-to-plasma partition coefficient in rat.
Series [6] is described as follows: AUC in rat at 10 mg/kg, po. The class given is ADME, organism-based. The arrangement: dose 10 mg/kg, route oral. The settings on record: plasma.

Turning to `COc1ccc2c(O[C@@H]3C[C@H]4C(=O)N[C@]5(C(=O)NS(=O)(=O)C6CC6)C[C@H]5/C=C\CCCCC[C@H](NC(=O)c5ccn(CC(F)F)n5)C(=O)N4C3)cc(OC(C)C)nc2c1C`, in series [1], the peak level (Cmax) was 0.3 µM. This compound also displayed a bioavailability in series [2] of 6.1%. The concentration at 8 h in series [3] was determined as 6.5 µM. Further, the Vd in series [4] stood at 0.86 L/kg. The compound also showed a Kp in series [5] of 323. Also, the AUC in series [6] was 0.36 µM·h.

`COc1ccc2c(O[C@@H]3C[C@H]4C(=O)N[C@]5(C(=O)NS(=O)(=O)C6(C)CC6)C[C@H]5/C=C\CCCCC[C@H](NC(=O)c5cnn(C)n5)C(=O)N4C3)cc(OC(C)C)nc2c1C` yielded a Cmax in series [1] of 0.87 µM. Further, the bioavailability in series [2] was found to be 16%. Besides, in series [3], the concentration at 8 h stood at 73 µM. Further, the Vd in series [4] came out at 2 L/kg. For the same compound, in series [5], the Kp is recorded as more than 1500. The AUC in series [6] was 1.4 µM·h.

As for `COc1ccc2c(O[C@@H]3C[C@H]4C(=O)N[C@]5(C(=O)NS(=O)(=O)C6(C)CC6)C[C@H]5/C=C\CCCCC[C@H](NC(=O)c5ccn(C)n5)C(=O)N4C3)cc(OC(C)C)nc2c1C`, the peak level in series [1] (Cmax) was 1.3 µM. Further, the bioavailability in series [2] is 14%. For the same compound, the concentration at 8 h in series [3] was 56 µM. The Vd in series [4] worked out at 0.97 L/kg. The same compound showed a Kp in series [5] of more than 1500. The AUC in series [6] was determined as 1.4 µM·h.

Turning to `COc1ccc2c(O[C@@H]3C[C@H]4C(=O)N[C@]5(C(=O)NS(=O)(=O)C6CC6)C[C@H]5/C=C\CCCCC[C@H](NC(=O)c5ccn(CC(F)(F)F)n5)C(=O)N4C3)cc(OC(C)C)nc2c1C`, the Cmax in series [1] came to 0.88 µM. The bioavailability in series [2] worked out at 11%. The concentration at 8 h in series [3] stood at 11 µM. Moreover, in series [4], the Vd worked out at 3.3 L/kg. This compound gave a Kp in series [5] of 360. In series [6], this compound yielded an AUC of 1.3 µM·h.
